# Screening data deposited in PubChem by several laboratories.
# TMEM16A inh = mouse TMEM16A channel inhibition, primary screen | Q8BHY3 | HEK293 TMEM16A/YFP iodide influx fluorescence, ionomycin | normalized B-score (activity score, 25-100; higher = stronger inhibition) at 10 µM | hit rate 1.2% among 310,000 | AID 588511;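 active = ratio plate-corrected score three or more library SD toward inhibition, starting fluorescence score within five deviations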;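 also: score derived from kinetic fluorescence span divided by baseline fluorescence per well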
# ANO1 activ = mouse TMEM16A channel activation, primary screen; Q8BHY3; HEK293 TMEM16A/YFP-H148Q/I152L, iodide quench fluorescence; active compounds read low; B-score at 10 µM; hit rate 0.3% among 340,000; AID 623877;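 active = fluorescence-ratio B-score plate-corrected deviation score at least 3 library SD below zero, with starting fluorescence score within 5 deviations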;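 also: channel opened by trigger with iodide after compound preincubation; score built on the fluorescence ratio of max minus min over baseline; more negative score means more quench and so TMEM16A activation or potentiation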
# MT1-MMP act inh = inhibitors of human MT1-MMP activation; P50281; HT1080 RFP-PRO-GFP cells, GFP/RFP ratio fluorescence, overnight; percent of plate control window, DMSO zero; GFP/RFP ratio change, % at 20 µM; hit rate 0.061% among 360,000; AID 651647;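 active = GFP/RFP ratio change of at least 30% with cell ATP level not reduced by more than half and red fluorescence within 50% of control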
#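 Read-out: GFP/RFP fluorescence ratio; Test system: RFP-PRO-GFP reporter HT1080 cells; Compound dosing: single-point 20 µM compound, 1% DMSO; Times: overnight compound exposure at 37 °C.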
# DAGLB inh = blocks human DAGLB lipase activity | Q8NCG7 | HEK293T DAGLB membrane lysate, EnzChek fluorogenic substrate | inhibition, % at 5.17 µM | hit rate 0.059% among 340,000 | AID 504411; in the data active = inhibition above about 34%;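 also: 0% = enzyme with vehicle and 100% = wells lacking enzyme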
# TMEM16A reconf = TMEM16A (mouse) chloride channel inhibition, re-confirmation; hit rate 39% among 2,300; shares compounds with TMEM16A inh; HEK293 TMEM16A/YFP-H148Q, iodide quench fluorescence; ionomycin added to raise cell calcium; inhibition, % at 10 µM;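 active = mean duplicate percent inhibition, scaled so buffer wells are 0 and the reference blocker 100, over three buffer SD above buffer mean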
# HEK293 Ca mobil = counter-screen for TMEM16A inhibitors: effect on calcium mobilization; shares compounds with TMEM16A inh; TMEM16A/YFP HEK293, Fluo4 calcium mobilization; calcium response (% of ionomycin), % at 10 µM; hit rate 2% among 2,300;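 active = duplicate-averaged calcium signal over 20% of the ionomycin maximum, relative to buffer baseline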;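 also: each well's signal is peak minus trough fluorescence divided by its pre-addition baseline; 0% = buffer wells and 100% = ionomycin wells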
# Parental YFP cnt = acts in parental YFP-HEK293 cells lacking TMEM16A, counter-screen. iodide YFP quench, ionomycin. shares compounds with TMEM16A inh. 2,300 tested, under 10 active. YFP ratio F(max-min)/F0 at 10 µM;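 active = yellow fluorescent protein signal ratio exceeding the buffer control mean by over 5 SD of those controls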;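 also: ratio is mean of duplicate wells from kinetic YFP trace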
# ClC-1 inh = selectivity of TMEM16A inhibitors: inhibition of rat ClC-1 chloride channel; shares compounds with TMEM16A inh; CHO ClC-1-YFP, iodide influx fluorescence quench; iodide control reads 0, buffer control 100; ratio percent, % at 10 µM; 2,300 tested, under 10 active;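 active = duplicate-mean ratio percent above the mean of iodide-only control wells, which defines zero, plus 5 of their SD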;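 also: higher percent means stronger block of ClC-1 iodide influx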
# Numbers without * were called inactive; i = inactive; / = no result shown. Most compounds without a hit are left out; they make up all but 1.3% or so of the library.
SMILES,TMEM16A inh,ANO1 activ,MT1-MMP act inh,DAGLB inh,TMEM16A reconf,HEK293 Ca mobil,Parental YFP cnt,ClC-1 inh
O=C(Nc1nnc(C(F)(F)F)s1)c1ccc(Br)s1,100*,i,-2.7,4.0,26.5%*,i,-0.93,-16.0
CN(C(=O)COC(=O)c1ccccc1C(=O)c1ccccc1)c1ccccc1,/,i,3.4,-0.7,/,/,/,/
N#C/C(=N\Nc1c(Cl)cccc1Cl)C(=O)NN,25*,i,2.0,9.9,i,i,-0.868,-11.5
O=C(Nc1ccc2c(c1)OCO2)N1CCN(C(=O)C2CCCO2)CC1 (stereo not given),25*,i,-0.3,-1.4,i,i,-1.15,-4.0
CC1=C(C(=O)N(C(C)C)C(C)C)CC(CC(=O)NCc2ccco2)C(=O)N1Cc1ccccc1 (stereo not given),/,/,-0.2,/,/,/,/,/
O=C(Nc1nc(-c2cccs2)c(C(=O)C(F)(F)F)s1)c1ccccc1,100*,i,8.8,-4.9,53.0%*,i,-1.14,-17.5
Cc1cccnc1C(NC(=O)C1CCN(CCCOc2ccc(F)cc2)CC1)c1ccccc1 (stereo not given),/,/,-2.1,/,/,/,/,/
O=C(Nc1ccc(S(=O)(=O)Nc2cnc3ccccc3n2)cc1)c1ccc(Cl)cc1Cl,i,i,3.1,/,/,/,/,/
COc1ccc(OC)c(NCc2nnc(-c3ccccc3)o2)c1,i,i,3.0,-0.5,/,/,/,/
COc1ccc(Cl)cc1NC(=O)COC(=O)C1COc2ccccc2O1 (stereo not given),/,i,-2.5,-3.0,/,/,/,/
O=C(NC1CC2CCCC(C1)N2C(=O)Nc1ccc(Cl)c(C(F)(F)F)c1)C1CC1 (stereo not given),i,i,4.7,-0.3,/,/,/,/
CCCCN(C=O)c1c(CC)nc2ccc(C(=O)NCCc3ccccn3)cn12,/,/,-2.9,/,/,/,/,/
CC1CC(C)CN(CCCNC(=O)c2ccc3nc(N4CCCCC4)sc3c2)C1 (stereo not given),100*,i,-0.6,-4.7,i,i,-1.11,-20.0
COc1ccc(Cl)cc1-n1c(=S)sc2c(=O)[nH]c(SCC(=O)C(C)(C)C)nc21,100*,i,4.2,12.7,27.5%*,i,-1.11,-29.5
FC(F)Oc1ccccc1NC(=S)Nc1cccnc1,i,i,1.2,1.2,/,/,/,/
Cc1ccc(S(=O)(=O)Oc2ccccc2/C=C2/SC(=O)NC2=O)cc1,25*,i,0.5,7.9,i,i,-0.899,-11.0
O=C(NCCN1CCN(C(=O)c2cccc(OC(F)F)c2)CC1)c1cccc(OC(F)F)c1,/,i,-5.0,-3.1,/,/,/,/
Cc1c(N/N=C(\C#N)C(=O)c2ccccc2)c(=O)n(-c2ccccc2)n1C,/,i,-18.1,1.4,/,/,/,/
CS(=O)(=O)c1ccc(Sc2nc3ccccc3[nH]2)c([N+](=O)[O-])c1,i,i,-14.6,-1.5,i,i,-0.921,2.0
CC(=O)c1ccc(NC(=O)c2ccc(CSc3ccccc3)o2)cc1,100*,i,-1.2,-3.4,22.0%*,i,-0.891,-9.0
COc1ccc(C(=O)C2CCCN(S(=O)(=O)c3ccc(C(C)=O)cc3)C2)c(C)c1 (stereo not given),25*,i,-2.6,-2.9,30.0%*,i,-0.885,-23.0
CCOC(=O)c1oc2ccc(S(=O)(=O)Nc3ccc4c(c3)n(C)c(=O)n4C)cc2c1C,25*,i,4.0,4.2,i,i,-1.27,-11.0
CN(CC(=O)Nc1ccc(Cl)cc1)C(=O)c1cccc(S(=O)(=O)N2CCN(Cc3ccccc3)CC2)c1,25*,i,-10.4,0.5,i,i,-1.12,-9.0
CCOC(=O)NC(=O)/C(C#N)=N/Nc1c(F)cccc1F,i,i,0.6,3.7,/,/,/,/
Oc1ccccc1CNc1cnc2ccccc2c1,100*,i,1.4,2.9,i,i,-0.962,-25.5
SMILES,TMEM16A inh,ANO1 activ,MT1-MMP act inh,DAGLB inh,TMEM16A reconf,HEK293 Ca mobil,Parental YFP cnt,ClC-1 inh
FC(F)(F)C(F)(F)c1nc2nc(Cl)c(Cl)nc2[nH]1,/,/,-3.7,4.6,/,/,/,/
CCOc1cc(CN2CCc3c([nH]c4ccccc34)C2)ccc1OC,i,i,-2.5,1.8,/,/,/,/
Cc1cccc(NC(=O)C2(c3ccccc3)CC2(Cl)Cl)c1 (stereo not given),i,i,-6.4,-7.1,/,/,/,/
COc1ccc(-n2nc(C(=O)NCC(=O)NCCc3ccc(OC)c(OC)c3)c3ccccc3c2=O)cc1Cl,25*,i,2.7,-3.3,i,i,-1.34,-3.5
COC(=O)[C@@]12CCCN1[C@H](c1ccc(-c3ccc(Cl)c(Cl)c3)cc1)[C@H]1C(=O)N(C)C(=O)[C@H]12,100*,i,-0.5,-1.6,i,i,-0.888,2.0
S=C(NCC1CCCO1)Nc1cccc(Cl)c1 (stereo not given),i,i,-0.8,-0.2,/,/,/,/
COc1ccc(CN2CCc3c([nH]c4ccccc34)C2)cc1Br,100*,i,2.3,-10.8,i,i,-0.996,-4.0
O=C1C=CC2=C3c4cc(O)c(O)cc4CC3(O)COC2=C1O (stereo not given),/,i,20.1,-0.8,/,/,/,/
Cc1ccc(NS(=O)(=O)c2sc3ccc(Cl)cc3c2C)cc1,100*,i,3.0,/,i,i,-0.98,-7.0
Cc1cccc(CC(Cc2nc3ccccc3[nH]2)c2nc3ccccc3[nH]2)c1 (stereo not given),100*,i,-10.8,-1.3,39.0%*,i,-0.887,-19.5
Cc1ccc(S(=O)(=O)NC(=O)c2ccc(F)cc2)c(C)c1,i,i,0.2,1.3,/,/,/,/
O=[N+]([O-])c1cccc(N=Nc2ccc(O)cc2O)c1,/,i,13.3,28.3,/,/,/,/
CS(=O)(=O)c1ccc(-n2nnc3ccccc32)c([N+](=O)[O-])c1,i,i,-1.9,4.0,/,/,/,/
Cc1ccc(NC(=O)/C(C#N)=C/c2ccc(C)s2)c(C)c1,i,i,-56.2,-4.9,i,i,-1.08,9.5
Cc1cc(-c2nc3cccnc3s2)ccc1NS(=O)(=O)c1ccc2c(c1)OCCO2,i,i,5.2,-8.7,/,/,/,/
CN(c1ccccc1)C(c1ccc(F)cc1)c1nnnn1C1CCCC1 (stereo not given),i,i,-4.5,-7.0,i,i,-0.921,-13.0
COC1OC(c2ccccc2)=C(c2ccc(C(N)=O)cc2)c2ccc(F)cc21 (stereo not given),/,/,-3.0,/,/,/,/,/
CC1(C(=O)NCc2cccs2)Cc2c(-c3ccccc3)ccnc2O1 (stereo not given),/,/,-2.5,/,/,/,/,/
